Rows were chosen to be rich in hits. Some 1.3% of all compounds tested hit in one or more screens of this group.
Cardiac RTF inh: cardiac RTF calcium desensitization; AID 493244; hit rate 0.12% among 340,000; IANBD-labeled cardiac RTF, Ca2+ fluorescence; inhibition, % at 7.15 µM;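 active = inhibition above the mean inhibition of all tested compounds plus 3 SD, cut at about 17% in these data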;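 note: assay run at fixed EC70 calcium of 1.6 mM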
CAL PDZ FP-1: inhibitors of human CAL PDZ peptide binding. Q9HD26. inhibition, % at 20 µM. purified CAL PDZ, TMR-peptide fluorescence polarization, 1 h. hit rate 0.02% among 330,000. AID 504414;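 active = highest replicate inhibition of at least 40%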;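 note: plate controls were DMSO neutral control wells for no effect and unlabeled competitor peptide control wells for full effect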
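Control set: unlabelled peptide and DMSO controls / Material: purified CerCALP PDZ construct / Timing: 1 h incubation at room temperature before polarization reading / Doses: 20 µM, one dose / Detection: fluorescence polarization (mP)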
Keap1-Nrf2 PPI: inhibitors of human Keap1-Nrf2 protein-protein interaction. Keap1 Kelch-Nrf2 peptide fluorescence polarization, 1536-well. inhibition, % at 9.4 µM. hit rate 0.15% among 340,000; in the data active = inhibition above about 12%;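 note: human Keap1 Kelch domain with fluorescein labeled Nrf2 9mer peptide probe; 0% = neutral control wells and 100% = peptide positive control; higher means more block of Keap1 binding to Nrf2 peptide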
Target sequence (Q14145 whole entry, looked up, the tested form may be a part): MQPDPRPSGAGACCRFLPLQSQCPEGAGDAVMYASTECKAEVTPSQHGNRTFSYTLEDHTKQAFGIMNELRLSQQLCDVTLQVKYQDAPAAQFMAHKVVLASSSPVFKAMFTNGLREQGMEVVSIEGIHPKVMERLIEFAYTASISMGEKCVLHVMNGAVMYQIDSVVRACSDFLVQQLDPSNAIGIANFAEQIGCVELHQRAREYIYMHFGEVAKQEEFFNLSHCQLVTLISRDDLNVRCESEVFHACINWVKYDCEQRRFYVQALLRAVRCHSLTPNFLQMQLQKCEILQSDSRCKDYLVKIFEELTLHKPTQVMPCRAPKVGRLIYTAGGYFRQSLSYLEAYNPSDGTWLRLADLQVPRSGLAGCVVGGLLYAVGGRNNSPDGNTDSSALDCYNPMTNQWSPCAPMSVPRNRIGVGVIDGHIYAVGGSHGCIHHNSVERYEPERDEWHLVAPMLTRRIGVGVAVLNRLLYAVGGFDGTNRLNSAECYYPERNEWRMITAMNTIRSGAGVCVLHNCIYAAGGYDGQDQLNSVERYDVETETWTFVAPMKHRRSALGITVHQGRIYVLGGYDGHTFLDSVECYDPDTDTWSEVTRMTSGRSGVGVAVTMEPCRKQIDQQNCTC
LANA DNA inh: inhibitors of KSHV LANA C-terminal domain DNA binding. hit rate 0.078% among 340,000. inhibition, % at 9 µM. MBP-C-LANA/FAM-LBS DNA binding, fluorescence polarization;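 active = highest replicate inhibition at or above 60% at 9 µM, even if other replicates fall short; inactive = all replicates below 60% inhibition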;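 note: 0% = neutral control wells and 100% = 4 µM acridine orange control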
CAL PDZ FP-2: blocks peptide binding to the human CAL PDZ domain; hit rate 0.92% among 300,000; purified CAL PDZ, TMR-peptide fluorescence polarization, 1 h; inhibition, % at 24.9 µM;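 active = mean inhibition of at least 30% with at least half of replicates also reaching 30%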;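 note: 0% = DMSO neutral control and 100% = excess unlabeled competitor peptide PRC23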
cardiac RTF act: cardiac RTF calcium sensitization. P19429+P45379. hit rate 0.24% among 340,000. IANBD-labeled TnC RTF fluorescence at EC20 calcium; 0% EC20 calcium, 100% full calcium. activation, % at 7.2 µM. AID 493008;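 active = activation above the mean over all tested compounds plus 3 SD, cut at about 30% in these data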;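 note: rise in fluorescence read as greater calcium sensitivity of cardiac thin filaments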
* hit, by the source's call; i = inactive; . = no result given; + = active, no number.

SMILES | Cardiac RTF inh | CAL PDZ FP-1 | Keap1-Nrf2 PPI | LANA DNA inh | CAL PDZ FP-2 | cardiac RTF act
O=C(Nc1ccc2ccccc2n1)c1ccccc1Cl | -2.8 | -0.8 | -1.4 | 2.5 | 12.4 | -4.1
CN(C(=O)CSc1ccc(S(=O)(=O)N2CCCCC2)cn1)c1ccccc1 | -9.7 | 0.1 | -9.1 | -0.6 | -5.1 | 3.1
O=C(NCC(=O)N1CCN(c2ccccc2F)CC1)c1ccco1 | -7.2 | -0.8 | -5.0 | -1.6 | 70.9* | 4.9
O=c1nc2c(O)cccn2c2c1c(=O)[nH]c1ccccc12 | -44.6 | -1.0 | 4.1 | 18.4 | -6.5 | 39.6*
CCN1C(=O)c2ccc(C(=O)Nc3ncc(C)s3)cc2C1=O | -5.8 | 12.9 | 0.7 | 0.7 | 46.5* | 0.8
O=C(CC(CC(=O)c1ccccc1)c1ccccn1)c1ccccc1 | -15.0 | -0.9 | -3.9 | -1.3 | -2.3 | -3.4
Cc1cccc(Nc2nc(N3CCN(C)CC3)nc(N)c2[N+](=O)[O-])c1 | -0.5 | -1.8 | -2.9 | 0.5 | 35.5* | -6.5
Cc1ccc(NC(=O)N2CCCC2C(=O)NCc2ccc(Cl)cc2)cc1 (centres undefined) | -3.3 | 0.5 | -5.9 | -0.5 | -2.9 | 5.6
COc1ccc(CN(C)C(=O)C(Cc2ccccc2)NC(=O)c2ccccc2)c(OC)c1 (centres undefined) | 1.0 | -0.4 | -3.8 | 1.1 | . | -6.9
c1ccc(CSc2nnc(-c3ccco3)n2Cc2ccco2)cc1 | -3.7 | -2.7 | -0.5 | 0.2 | -4.7 | -0.2
Cc1sc2nc(CN3CCN(c4ccc(O)cc4)CC3)[nH]c(=O)c2c1C | -3.9 | 0.6 | 1.1 | 2.2 | 44.5* | 2.2
CCCn1cnc2c(SCc3ccccc3)nc(N)nc21 | -4.7 | -0.1 | 5.0 | 1.9 | -1.0 | 1.1
O=C(Nc1cccnc1)c1cc(-c2ccc(Br)cc2)on1 | -1.7 | -0.3 | -0.2 | 0.1 | . | 1.6
COc1ccc(CCNC(=S)N2CCN(S(=O)(=O)c3ccc(C)cc3)CC2)cc1 | -6.9 | 0.3 | -8.4 | -0.3 | . | -19.0
Cc1cc(C)n(CC(=O)NNC(=O)CC(C)c2ccccc2)n1 (centres undefined) | -3.2 | -0.3 | 0.8 | 73.3* | 0.0 | 0.6
Nc1ccc(-c2c3ccc(=O)cc-3oc3cc(O)ccc23)cc1C(=O)O | i | -2.2 | 25.8* | 110.2* | 41.0* | +
CCN1CCN(C(c2cccnc2)c2c(NC(=O)c3ccco3)sc(C)c2C)CC1 (centres undefined) | -5.1 | 0.1 | -4.2 | 0.9 | 46.0* | -0.2
COCCN(CCOC)Cc1c(O)ccc2c1O/C(=C\c1ccco1)C2=O | -93.9 | -0.7 | 1.3 | 64.9* | -0.4 | 68.9*
CC(=O)Nc1ccc(Nc2c3c4c(cccc4n(C)c2=O)C(=O)c2ccccc2-3)cc1 | -141.8 | -0.3 | 3.0 | 1.6 | -1.1 | 177.9*
CCOC(=O)[C@H]1[C@H]2COc3ccccc3[C@@H]2N2C(=O)c3ccc(C)cc3NC(=O)[C@@]12C | 8.5 | -3.4 | -1.6 | 0.9 | 4.4 | 1.9
CC(C)C[C@@H]1NC(=O)N(CCCn2ccnc2)C1=O | -7.1 | 0.0 | 1.0 | 1.1 | 0.3 | -4.2
O=[N+]([O-])c1ccc(Cc2ccc([N+](=O)[O-])cc2)cc1 | -2.2 | -0.9 | 5.1 | 2.2 | -3.4 | -8.8
Cc1cc(OCC(=O)NCC(c2ccc(F)cc2)N2CCOCC2)ccc1Cl (centres undefined) | -7.1 | -0.7 | -3.5 | 0.7 | -0.5 | -1.6
Cc1ccc(C(=O)COC(=O)C2CCC2)cc1 | -5.3 | -0.7 | 1.2 | -1.3 | -3.8 | 62.9*
O=C1N=c2ccccc2=C1c1sc(=S)n(NC(=O)c2cccc(O)c2)c1O | 0.0 | 3.0 | 1.2 | -0.9 | . | -3.7
SMILES | Cardiac RTF inh | CAL PDZ FP-1 | Keap1-Nrf2 PPI | LANA DNA inh | CAL PDZ FP-2 | cardiac RTF act
CN(C(=O)CSc1cn(CC(=O)N2CCOCC2)c2ccccc12)c1ccccc1 | -1.3 | -0.7 | 0.3 | -0.5 | 34.7* | 1.8
CC1=CC(C)C(CN(CCC[N+](C)(C)C)C(=O)Nc2ccccc2)C(C)C1 (centres undefined) | -11.8 | -0.4 | 1.0 | -1.0 | 42.1* | 7.0
COc1ccc(NC(=O)c2cccnn2)cc1 | -6.8 | -3.9 | -4.5 | -0.1 | -3.6 | -0.6
CCN1CCc2c(sc(NC(=O)Cc3ccccc3)c2C(N)=O)C1 | 5.1 | -0.5 | -0.6 | -0.2 | . | -4.1
Cc1nnsc1C(=O)Nc1cccc(Cl)c1 | 0.5 | -0.6 | -3.9 | 0.9 | 73.8* | 1.3
Fc1ccc(Cn2cc(C(=S)N3CCOCC3)c3ccccc32)cc1 | 6.3 | 15.0 | 0.0 | -1.5 | 52.2* | 1.5
CCOc1ccc(C2C=C(c3ccc(F)cc3)Nc3ncnn32)cc1 (centres undefined) | -4.0 | -0.5 | 3.6 | 1.0 | -6.5 | -1.8
O=C(OCc1csc(-c2ccccc2)n1)C1=NN(c2ccccc2)C(=O)CC1 | -2.5 | -0.3 | -4.0 | 1.7 | 30.5* | 0.8
O=C(CNc1ccc(F)cc1Cl)Nc1cccc(S(=O)(=O)N2CCCCC2)c1 | -0.7 | 0.1 | -1.4 | -0.7 | . | -0.1
COC(CNC(=O)c1ccc2c3c(onc13)-c1ccccc1C2=O)OC | -2.8 | -0.5 | 100.6* | -2.0 | . | 0.0
CC1CCN(Cc2c(O)ccc3c2O/C(=C\c2ccco2)C3=O)CC1 | -8.1 | -0.1 | -3.5 | 54.8 | -1.2 | 11.1
COc1ccc(N(CC(=O)NCC2CCCO2)S(=O)(=O)c2ccccc2)cc1OC (centres undefined) | 1.2 | -1.6 | -2.5 | 3.1 | . | -2.9
Cc1cccc2[nH]c(CN(C)C(=O)C3CCC(=O)N(C4CC4)C3)nc12 (centres undefined) | -8.7 | -1.1 | -2.5 | 0.5 | 42.7* | -3.9
COc1ccc2oc(=O)c(C(=O)Nc3ccccc3O)cc2c1 | -9.5 | 17.6 | -1.0 | -0.6 | 78.4* | 2.2
O=c1[nH]c2ccccc2nc1/C=C(\O)c1cccs1 | -74.4 | -2.6 | -15.4 | -16.2 | -3.1 | 61.0*
CCOc1ccc(CC(=O)NCC(=O)NCc2cc(=O)n(C)c(=O)n2C)cc1 | 3.2 | -1.0 | 2.7 | -0.9 | -2.0 | -0.1
Cc1ccc(CCNC(=O)CCn2c(=O)c3cccn3c3ccc(F)cc32)cc1 | -1.2 | -0.7 | 1.2 | -1.4 | 38.9* | -4.8
CC1CCN(C(=O)COc2ncnc3ccccc23)CC1 | -5.2 | -0.7 | -1.6 | -1.4 | 49.3* | -0.7
COCCCn1c(SC(C)C(=O)Nc2c(C)n(C)n(-c3ccccc3)c2=O)n[nH]c1=O (centres undefined) | -6.7 | -0.3 | 2.0 | -0.6 | 43.0* | 9.4
O=C(CSc1ccc([N+](=O)[O-])cn1)Nc1ccc2c(c1)OCO2 | 7.3 | -3.4 | 3.5 | -0.5 | -2.7 | -2.0
Cc1cc2cc(CN(Cc3cccs3)S(=O)(=O)c3ccc4c(c3)OCCO4)c(=O)[nH]c2cc1C | 0.9 | -2.0 | -3.3 | 0.2 | -0.4 | -2.1

From PubChem BioAssay
